Test: Toxicity liver stage against HepG2, at 10uM
Type: cell-based
Design: test concentration 10 uM, cell line HepG2-A16-CD81EGFP
Details: human, HepG2-A16-CD81EGFP cells; read-out: INHIBITION
How it was run: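 Uninfected HepG2-A16-CD81EGFP cells, 3 × 10^3 per well, 1536-well, plated on prespotted compound at 10 μM final, parasite-free screening media added to match infected plates; puromycin 10 μM positive, DMSO 0.5% negative; run in parallel with 48 h PbLuc assay at 37 °C, 5% CO2; viability by CellTiter-Glo luminescence, normalized to controls.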

| Structure (SMILES) | cytotoxicity at 10 µM |
| --- | --- |
| CCc1cc(CNC(=O)C2CCC(=O)N(Cc3ccccc3F)C2)on1 (centres undefined) | 1.48% |
| O=C(NC[C@H]1OC[C@@H](NCc2cccs2)[C@@H]1O)N1CCOCC1 | -3.53% |
| CC(C)(O)c1cn(C[C@H]2C[C@@H]3CCN2C[C@@H]3C(=O)N2CCOCC2)nn1 | 3.49% |
| COc1ccc(C)cc1NC(=O)c1c(C)cn(C)c1CC(=O)O | -0.713% |
| O=C1CN(C(=O)C2CCCCC2)CC(O)CN1Cc1ccc(Cl)cc1 (centres undefined) | 6.02% |
| O=C(COc1coc(CN2CCOCC2)cc1=O)Nc1ccccc1F | -10.7% |
| Cc1cc(NCc2ccccc2)nc2[nH]nc(N)c12 | -44% |
| Cn1[nH]c(CNc2cccc(Cl)c2)nc1=O | -0.165% |
| O=C(NCCc1c[nH]c2ccc(F)cc12)C1(n2cnnn2)CCCCC1 | -1.34% |
| CCS(=O)(=O)N1CC(c2nc(-c3ccsc3)no2)C1 | -8.25% |
| Cc1nc(N2CCCC2)nc(C)c1NC(=O)c1ccco1 | -7.7% |
| CCOCC1COCCC12CCN(C(=O)CC1=CCCCC1)CC2 (centres undefined) | 2.99% |
| CC1CCCCN1C(=O)c1nc2c(n1C(C)C)CCN(C(=O)C1CC1)C2 (centres undefined) | 15.4% |
| COc1cccc(CC(=O)N2CC[C@@H]3NC(=O)CC[C@@H]32)c1 | -4.04% |
| CS(=O)(=O)N1CCCC12CCCN(S(=O)(=O)c1ccc(F)c(F)c1)C2 (centres undefined) | 1.46% |
| Cc1ccc(C(=O)N2CC[C@H]3O[C@@H](c4noc(C)n4)C[C@H]3C2)o1 | 1.92% |
| CCOc1cccc(CNc2ccccc2OC)c1O | 0.142% |
| CN1CC2(COCCN(C(=O)c3ccco3)C2)OCC1=O (centres undefined) | 2.33% |
| O=C(c1cnccn1)N1CCN2C[C@H](OCc3ccccn3)C[C@H]2C1 | -0.746% |
| N#Cc1c(N2CCCCC2)nsc1-c1cccnc1 | 18.8% |
| CCn1cc(NC(=O)CN2CCC(Oc3ccccc3C)CC2)c(C)n1 | 0.343% |
| Cc1cc(N2CCOC(c3ccc(N(C)C)cn3)C2)nc(N)n1 (centres undefined) | 5.62% |

| Structure (SMILES) | cytotoxicity at 10 µM |
| --- | --- |
| Cc1nccn1[C@@H]1CC[C@@H](N(C)S(=O)(=O)c2ccc(F)cc2)[C@H]1O | -0.535% |
| CC(=O)N1CCCC1c1ccc(Br)cn1 (centres undefined) | 4.29% |
| Cc1nc(N)cc(C2CCN2CCOc2ccccc2)n1 (centres undefined) | 10% |
| Cc1cnc2[nH]c(C(F)(F)F)c(CN3CCOCC3)c2c1 | 11.7% |
| c1cc2cc[nH]c2c(CC2CN(Cc3cncs3)C2)n1 | -0.54% |
| CC(C)(C)CN1CCC(c2nccnc2Nc2cnccn2)CC1 | -4.98% |
| Cn1nc(-c2ccc(F)cc2)cc1C(=O)NCCn1ccnc1 | 3.68% |
| Cn1ccc(C(=O)N2CCCC(Cc3cnc4ccccc4c3)C2)n1 (centres undefined) | -6.19% |
| Cc1csc2c(=O)n3c(nc12)CCN(C(=O)c1ccnn1C)CC3 | -9.35% |
| CN1CCN(Cc2c(-c3ccco3)[nH]c3ncccc23)CC1 | 5.63% |
| O=C(C1CCCC1)N1CC2(CCCN(C3COC3)C2)Cc2ccccc21 (centres undefined) | 9.96% |
| Cc1cc(CN2CCN(Cc3cc(C#N)ccc3F)CC2)no1 | 5.78% |
| O=S(=O)(c1ccc2c(c1)CCC2)N1CCCC(Cn2cncn2)C1 (centres undefined) | 4.19% |
| COC(=O)c1ncccc1N1CCCC1 | -3.1% |
| CC(C)(C)c1cnc(CN2CCCS2(=O)=O)o1 | 2.07% |
| CCCc1n[nH]c(C2CN(CCNC3CCCCC3)CCO2)n1 (centres undefined) | 2.75% |
| CC(NC(=O)NC1CCN(CC2CCCC2)CC1)c1nccs1 (centres undefined) | 3.2% |
| CC1CN(C(=O)c2nccnc2N)c2ccc(F)cc2O1 (centres undefined) | 4.28% |
| CN(Cc1ccsc1)C(=O)c1nc(N2CCCC2)ncc1Cl | -45.5% |
| O=C(CCSc1ccccc1F)NCc1cccnc1 | -4.48% |
| Cc1ccc(NS(=O)(=O)c2cccc(C#N)c2)c(CN(C)C)c1 | -4.97% |
| Cc1cccnc1NC(=O)C1CCCN(c2cccc(C(F)(F)F)n2)C1 (centres undefined) | 4.95% |

| Structure (SMILES) | cytotoxicity at 10 µM |
| --- | --- |
| Cn1c(NC(=O)CNC(=O)C2CC2)nc2cc(Cl)ccc21 | 3.66% |
| N#Cc1ccnc(N2CCN(CC(O)c3c(F)cccc3F)CC2)c1 (centres undefined) | -5.43% |
| CCN(CC(=O)NC(C)C)S(=O)(=O)N1CCCCC1C (centres undefined) | -1.14% |
| Cc1cc(C)c2c(OCC(=O)N(C)CC(=O)NC(C)C)nn(C)c2n1 | 1.28% |
| Cc1ccccc1OCCCC(=O)N(C)CCC#N | 2.33% |
| O=C(CN1CCN(c2ccnc3c(F)ccc(F)c23)CC1)N1CCCC1 | 17.4% |
| CNc1cc(N2CCCC2CNCc2ccc(C)o2)ncn1 (centres undefined) | -2.69% |
| Cn1ccnc1-c1noc(NCc2ccc3c(c2)OCCO3)n1 | -0.408% |
| CNC(=O)CN(C)c1cncc(OCC(C)C)n1 | 0.137% |
| COc1ccc(C(=O)NCCN(C)C)c(I)c1 | -1.93% |
| CC(C)CCN1CCN(C(=O)c2c[nH]nn2)CC1 | 1.64% |
| Cc1nc(NC(=O)OC(C)(C)C)sc1C(N)=O | -14.4% |
| CC(C)c1nc(C2CCCN2CCN2CCCCC2)no1 (centres undefined) | -4.58% |
| Cc1noc(C)c1CNS(=O)(=O)N(C)Cc1ccc(Cl)cc1 | 11.2% |
| CC(C)c1noc(CS(=O)(=O)CC(=O)NCC(F)(F)F)n1 | 7.62% |
| Cc1cccc(CNCc2c(C(C)C)nn(C)c2N2CCOCC2)n1 | -9.4% |
| CN(C)C(=O)N1Cc2nnn(CC3CC3)c2C(COCC2CC2)C1 (centres undefined) | 8.26% |
| Cc1noc(C)c1CN1C[C@@H]2COC[C@@H](CC(=O)N3CCCO3)[C@@H]2C1 | -68.3% |
| CCC(Nc1cccc(OC)c1)C(=O)NCc1ccc2[nH]c(=O)[nH]c2c1 (centres undefined) | 1.67% |
| CN(C)[C@@H]1C[C@@H](CO)N(C(=O)Nc2cccc(F)c2F)C1 | -0.103% |
| CC(CN1CCC(CCO)CC1)n1cnc2ccccc21 (centres undefined) | 5.34% |
| CCOCCn1nc(C)cc1C(=O)N1CCCC[C@H](N(C)C)C1 | -3.68% |

| Structure (SMILES) | cytotoxicity at 10 µM |
| --- | --- |
| COCCN1CCN(Cc2ccc3nsnc3c2)[C@H]2CS(=O)(=O)C[C@H]21 | -5.94% |
| CSCC1CCCN(c2ncnc3oc(C)nc23)C1 (centres undefined) | 4.03% |
| O=C(c1cc(COc2ccc3c(c2)OCO3)[nH]n1)N1CCCC(O)C1 (centres undefined) | -8.07% |
| CC(c1ccccc1)n1c(SCC(=O)O)nnc1-c1ccn[nH]1 (centres undefined) | -0.0682% |
| Cc1nc(C)n(CC(C)C(=O)N2CCC(NS(C)(=O)=O)CC2)n1 (centres undefined) | -4.4% |
| NC(=O)NCC(=O)N1CCC(c2cc(-c3ccccc3Cl)n[nH]2)CC1 | -0.208% |
| CCCOCCn1ncc(N2CCc3ccccc3C2)cc1=O | 2.63% |
| Cc1ccc2c(c1)SCC(=O)N2Cc1noc(C2CC2)n1 | 7.4% |
| c1cc2c(cc1-c1noc3c1CN(C1CCSCC1)CC3)OCO2 | 5.51% |
| COCc1ncc(-c2nccn2CCn2cnnc2)cn1 | 4.6% |
| Cc1cn(CC(=O)Nc2cc(C(C)C)nn2C)cn1 | 5.44% |
| CN(Cc1cnc(C(C)(C)C)nc1)Cc1nc2ccc(F)cc2[nH]1 | -12.3% |
| COc1ccccc1-n1c(CC(C)C)nnc1SCC(=O)O | -6.71% |
| CN1CCC(Cc2noc(-c3cccc(Oc4ncccn4)c3)n2)CC1 | -5.21% |
| CC(NC(=O)CN(C)S(C)(=O)=O)c1ccc(F)cc1 (centres undefined) | -4.36% |
| CCOc1ccc(C(=O)N(CCOC)Cc2c(C)nn(CC)c2C)o1 | -2.99% |
| C[C@@H]1CN(C2(C(=O)N3CCCCCC3)Cc3ccccc3C2)C[C@H](C)O1 | -2.04% |
| c1cn(Cc2nnc(C3CCN(c4nccs4)CC3)n2C2CC2)cn1 | -7.6% |
| Cc1ccc(F)cc1C(=O)N1C[C@@H](CN2CCOCC2)[C@@H](CO)C1 | -6.2% |
| Cc1ccccc1CNc1nc(O)cc(C2CC(=O)N(C)C2)n1 (centres undefined) | -0.336% |
| Cc1ccc(CCNC(=O)Nc2cc(C(F)(F)F)c[nH]c2=O)o1 | -11.9% |
| Cc1ccc(N2CCCN(C(=O)CC3C=CCC3)CC2)nn1 (centres undefined) | -9.2% |

| Structure (SMILES) | cytotoxicity at 10 µM |
| --- | --- |
| Cc1n[nH]c(C)c1C1COCCN1C(=O)c1cccc(F)c1F (centres undefined) | -8.45% |
| Cc1cc(NC(=O)CN2CCc3cnc(C(C)C)nc3C2)on1 | -12.1% |
| Cn1c(CNCC2CCCN2c2cccnn2)nc2ccccc21 (centres undefined) | -18.2% |
| CN1CCC/C1=N\S(=O)(=O)c1ccc(NC(=O)c2ccc(Cl)s2)cc1 | 1.55% |
| Cc1cc(N2CCC(C(=O)NC3CC3)CC2)nc(-c2ccncc2)n1 | -17% |
| CN(C)c1ccc(C(=O)N2CCN(Cc3cscn3)CC2)cn1 | -4.57% |
| Cc1cnn(CC2CCCN2CC(=O)Nc2cc(C)no2)c1 (centres undefined) | 2.27% |
| Cn1ccc(CN2CCC(Cc3ccccc3)CC2)cc1=O | 1.78% |
| Cc1nc2c(c(C)c1CC(=O)NCc1cccs1)c(=O)[nH]n2C | -34.2% |
| CCc1nc(C2CCCN(C(=O)NCCOC)C2)no1 (centres undefined) | -0.775% |
| O=C(c1ccccc1N1CCOCC1)N1CCCC1Cn1cccn1 (centres undefined) | -7.44% |
| Cc1cc(NC(=O)CN2CCn3c(nnc3C(C)C)C2)on1 | 5.05% |
| c1cnc(-c2nc(CN3CCn4c(nnc4C4CC4)C3)cs2)nc1 | -6.93% |
| CS(=O)(=O)CC(=O)N1C[C@H]2CCC[C@@]2(COc2ccccn2)C1 | -99.2% |
| CNC(=O)CC1CC2(CCN(Cc3nccs3)CC2)c2ccccc21 (centres undefined) | -15% |
| O=C([C@H]1C[C@H]2OCC[C@H]2N(CCc2ccccc2)C1)N1CCCCO1 | 0.307% |
| CCS(=O)(=O)N1CCO[C@H]2[C@H](OCCCn3cccn3)CC[C@@H]21 | -5.04% |
| COCC1CN(S(=O)(=O)Cc2ccc(C)cc2)Cc2c1cnn2C (centres undefined) | 3.51% |
| Cc1ccccc1C(=O)N1CCO[C@H]2[C@H](OCCN(C)C)CC[C@@H]21 | -2.95% |
| CN(C)CCNC(=O)[C@H]1C[C@H]2CN(C(=O)NCc3ccccc3)C[C@@H]1O2 | 1.96% |
| COc1ccc(C2=CN=C(C(F)(F)F)CC2N)cc1 (centres undefined) | 16.6% |

From ChEMBL document CHEMBL4513216, “Probing the Open Global Health Chemical Diversity Library for Multistage-Active Starting Points for Next-Generation Antimalarials” (ACS Infect Dis, 2020)
